aDG glyco up: increases alpha dystroglycan glycosylation | Pro5-aDG cells, alpha-DG glycosylation AlphaScreen (IIH6); 0% Pro5, 100% B10-LARGE cell signal | activation, % at 10 µM | 0.22% of 360,000 active;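 active = activation of at least 8% versus controls, or a plate z-score of at least 8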;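 note: Pro5 are CHO cells carrying HIG-tagged alpha-DG that lacks glycosylation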
697 NFkB inh: inhibitors of the PMA/ionomycin-induced NF-kB reporter in 697 B cells. 697 B-cell NF-kB luciferase reporter, 16 h. inhibition, % at 4 µM. 0.33% of 330,000 active. AID 435022; in the data active = inhibition above about 35%
NR2E3 ag-1: NR2E3 (human) agonism. Q9Y5X4. GST-NR2E3/biotin-RetCOR TR-FRET, 1536-well. inhibition of corepressor binding, % at 4.78 µM. 0.12% of 320,000 active;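 active = percent inhibition above the cutoff of mean plus 3 SD of all tested compounds, set per screening campaign, cut at about 20% in these data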;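 note: 0% = DMSO wells and 100% = biotin wells as full block of FRET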
Target sequence (Q9Y5X4 whole entry, looked up): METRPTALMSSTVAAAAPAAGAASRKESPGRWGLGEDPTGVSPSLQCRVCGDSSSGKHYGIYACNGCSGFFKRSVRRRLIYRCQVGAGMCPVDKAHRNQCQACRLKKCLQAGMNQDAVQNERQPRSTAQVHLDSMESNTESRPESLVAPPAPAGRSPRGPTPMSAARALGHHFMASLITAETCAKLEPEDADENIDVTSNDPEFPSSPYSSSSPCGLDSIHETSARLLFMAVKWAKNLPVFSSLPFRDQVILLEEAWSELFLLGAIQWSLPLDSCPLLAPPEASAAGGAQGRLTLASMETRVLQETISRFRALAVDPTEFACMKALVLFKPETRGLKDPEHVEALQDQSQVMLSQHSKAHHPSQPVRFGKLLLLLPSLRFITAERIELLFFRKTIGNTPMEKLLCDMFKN
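Material: NR2E3–RetCOR corepressor complex | Quantity: 1.35 nM GST-tagged NR2E3 final | Schedule: 5 h at 4 °C | Replication: Singlicate compound wells | Reagent: RetCOR corepressor, biotinylated, 7 nM | Controls: Biotin wells as high control, 0.6% DMSO wells as low control | Signal: TR-FRET, Eu(K)-anti-GST donor, streptavidin-D2 acceptor, ex 340, em 617/671 nm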
Jurkat NFkB inh: inhibitors of the PMA/ionomycin-induced NF-kB reporter in Jurkat cells. PMA/ionomycin-induced NF-kB luciferase reporter, luminescence. inhibition, % at 4 µM. 0.53% of 330,000 active; in the data active = inhibition above about 50%
NR2E3 ag-2: human photoreceptor-specific nuclear receptor agonism | Q9Y5X4 | CHO-S Gal4-NCOR/VP16-NR2E3 two-hybrid, luciferase | inhibition of corepressor binding, % at 3.98 µM | 0.35% of 360,000 active | AID 602229;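 active = inhibition above the mean of all tested compounds plus 3 SD, cut at about 70% in these data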;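 note: 0% = DMSO with NR2E3 transfected cells and 100% = cells lacking NR2E3 construct; higher means lower luciferase signal from less NR2E3 corepressor binding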
MPTP inh: blocks calcium-induced mitochondrial swelling; isolated mouse mitochondria, Ca2+ swelling absorbance, 30 min; inhibition, % at 10 µM; 1.4% of 360,000 active; AID 602449;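 active = inhibition of 50% or more, scaled per plate between neutral and stimulator controls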;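 note: 0% = DMSO wells given calcium and 100% = 1 mM EGTA wells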
Jurkat NFkB conf: inhibitors of the PMA/ionomycin-induced NF-kB reporter in Jurkat cells, retest; shares compounds with Jurkat NFkB inh; Jurkat NF-kB luciferase, 16 h; inhibition, % at 4 µM; 27% of 2,700 active; AID 435020;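 active = inhibition reaching about 45% at 4 µM in either replicate, limit read from the data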;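 note: plate controls were PMA/ionomycin stimulated DMSO wells for no effect and unstimulated DMSO wells for full effect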
Numbers without * were called inactive; / = no result shown. Rows were chosen to be rich in hits. Some 2.4% of all compounds tested hit in one or more screens of this group.

SMILES	aDG glyco up	697 NFkB inh	NR2E3 ag-1	Jurkat NFkB inh	NR2E3 ag-2	MPTP inh	Jurkat NFkB conf
Nc1ccccc1C#CC(=O)c1ccccc1	-0.5	-109.0	2.4	51.8*	-26.6	1.8	12.8
CO/N=C(\C)c1ncc(C(F)(F)F)cc1N1CCOCC1	-0.3	12.8	-0.2	-1.4	-9.0	5.5	/
Cc1cc(N2CCN(C)CC2)ccc1NC(=O)c1c2c(nc3ccccc13)CCN(Cc1ccccc1)C2	-0.8	10.5	-0.6	76.6*	1.8	0.2	10.8
COc1cc(OC)cc(C(=O)NCC(C)NC(=O)c2cc(OC)cc(OC)c2)c1 (stereo not given)	0.4	-6.9	-0.4	13.3	-9.5	2.3	/
C=CCn1c(NCCc2ccccc2)nc2c1c(=O)n(C)c(=O)n2C	5.8	-55.9	1.7	19.6	51.3	45.5	/
COc1ccccc1C(=O)O/N=C(\N)c1ccccn1	0.0	-118.4	2.3	-68.6	-120.8	0.1	/
O=c1[nH]c(=O)n(Cc2ccco2)c2c1C(C(F)(F)F)(C(F)(F)F)N=C(C1CCCCC1)N2	0.0	10.5	-0.2	-7.5	-14.6	9.2	/
COC(=O)c1cc(S(=O)(=O)Nc2cc(OC)cc(OC)c2)cn1C	0.0	7.5	1.5	8.7	14.1	-1.3	/
Cc1nnsc1C(=O)N1CCC(CO)(Cc2ccccc2Cl)CC1	-0.1	14.1	0.5	-0.6	-4.0	1.8	/
C=CCOc1ccccc1CN1CCCN(C)CC1	-0.1	-2.0	0.7	13.6	-13.1	0.3	/
Cc1c(C(=O)Nc2cccc(Cl)c2)oc2ccc(S(=O)(=O)N3CCC4(CC3)OCCO4)cc12	0.1	-37.1	4.8	59.7*	4.1	1.7	30.4
CCCC(=O)NC(c1ccccc1Cl)c1ccc2cccnc2c1O (stereo not given)	-0.3	-5.3	0.5	62.9*	-3.2	2.9	80.6*
CCCC(=O)NC(c1ccc(N(C)C)cc1)c1ccc2cccnc2c1O (stereo not given)	-0.5	-21.0	2.6	54.8*	23.4	-0.8	74.3*
COc1cc2c(cc1OC)CN(CC(=O)NC(=O)NC1CCCCC1)CC2	0.2	-14.0	-1.1	-5.8	-25.6	-0.8	/
COc1ccc(N=c2cc(-c3ccc(OC)cc3)oc3ccccc23)cc1	-0.8	-59.2	-1.7	7.4	-85.0	26.7	/
O=C(Cn1cnc2ccccc2c1=O)NNC(=O)c1ccccc1	0.9	11.8	-1.5	-6.5	-3.6	-0.7	/
CC(=O)c1ccc(NC(=O)c2noc3c2CCCCC3)cc1	-0.2	-120.6	-3.3	-164.7	-134.1	-1.4	-96.4
O=C(CCSc1ccc(Cl)cc1)Nc1cccnc1	0.0	10.4	0.9	1.5	-2.1	2.0	/
O=C(Cn1cnc([N+](=O)[O-])c1)c1ccc(Cl)cc1	-0.2	12.0	0.8	3.1	9.9	-1.3	/
COc1cccc(NC(=O)N2CCC(NC(=O)C(Cc3ccccc3F)NC(C)=O)CC2)c1 (stereo not given)	0.1	2.7	-0.3	7.6	0.4	-1.3	/
CC(Oc1ccccc1F)c1nnc(SCC(=O)NCc2ccc3c(c2)OCO3)o1 (stereo not given)	0.2	11.3	-3.4	1.5	6.2	-2.0	/
CS(=O)(=O)N1CCN(c2ccc(NC(=S)NC(=O)c3ccccc3[N+](=O)[O-])cc2)CC1	-0.1	-3.9	2.0	1.6	-18.2	0.1	/
O=[N+]([O-])c1cc(Cl)ccc1Sc1cccc2cccnc12	0.0	9.8	-1.0	20.2	-3.3	-0.7	/
Cc1noc(C)c1COc1cccc(C(=O)OCC(=O)N2CC(=O)Nc3ccccc32)c1	0.0	6.0	3.5	57.6*	-48.1	0.8	48.4
O=S(=O)(O)c1cccc2c(N=Nc3ccc(O)c4ncccc34)cccc12	-0.2	/	2.2	/	5.9	10.6	/
SMILES	aDG glyco up	697 NFkB inh	NR2E3 ag-1	Jurkat NFkB inh	NR2E3 ag-2	MPTP inh	Jurkat NFkB conf
CCOC(=O)c1cc(CC)sc1NC(=O)c1cccc(N2C(=O)CCC2=O)c1	-0.1	-67.8	-2.0	56.9*	10.2	21.8	8.3
COC(=O)c1ccc(Nc2cc(C)nc3ccc(C)cc23)cc1	0.2	-61.5	-1.3	58.7*	-52.0	8.8	29.3
COc1ccc(C(NC(=O)C(C)C)c2ccc3cccnc3c2O)cc1 (stereo not given)	-0.6	-22.2	-0.3	61.1*	6.5	1.7	64.6*
CC(=O)Nc1ccc(NC(=O)CCCn2cnc3ccccc3c2=O)cc1	-0.1	-6.0	0.5	1.1	-25.9	0.5	/
CC(C)c1ccc(/C=C/C(=O)NC2=NCCS2)cc1	/	-170.7	-4.5	-204.4	/	/	-101.8
CCCn1c(NC(=O)c2cccc(S(=O)(=O)N3CCCC3)c2)nc2ccccc21	0.0	-140.0	-0.8	25.1	41.7	17.5	/
CCOC(=O)c1[nH]c(C)c(C(=O)Nc2ccccc2F)c1C	0.0	-76.9	0.7	52.3*	-103.5	-0.8	12.8
Cc1nc2ccccc2n1-c1nc(-c2ccco2)cc(C(F)(F)F)n1	-0.3	-43.3	1.0	83.1*	1.7	-0.3	29.8
O=[N+]([O-])c1ccc(-c2nc(C(Cl)Cl)c3ccccc3n2)cc1	-0.5	-101.8	4.3	97.4*	-20.6	1.4	42.5
Cc1[nH]nc(Nc2ccc(C(C)C)cc2)c1[N+](=O)[O-]	0.0	-112.6	0.3	-111.9	-76.2	49.3	/
Cc1nn(CC(=O)NCc2ccco2)c(C)c1[N+](=O)[O-]	0.0	16.0	-1.1	1.4	23.6	0.9	/
c1ccc(CSC2=NNC(c3ccccn3)S2)cc1 (stereo not given)	-0.3	-18.6	4.9	71.0*	1.6	3.6	0.6
COc1cccc(CN2CC(C(=O)N3CCOCC3)CCC2=O)c1 (stereo not given)	-0.3	-10.6	-2.5	-9.3	-30.5	-1.8	/
Cc1c(C(=O)N2CCN(c3ccc([N+](=O)[O-])cc3)CC2)oc2ccccc12	0.9	14.1	-0.7	50.8*	-4.6	0.2	32.0
CC(CC(=O)O)CC(=O)Nc1cc(C(F)(F)F)cc(C(F)(F)F)c1 (stereo not given)	-0.1	-7.8	1.5	14.2	8.0	2.2	/
O=S1(=O)N=C(N(CCO)/N=C/C=C/c2ccccc2)c2ccccc21	0.3	/	-0.4	/	-2.7	3.9	/
CCOC(=O)c1[nH]c(C)c(C(=O)Nc2cc(OC)ccc2OC)c1C	-0.1	7.5	-0.1	69.6*	-10.5	-1.9	46.5
CCOC(=O)CSc1nc2ccc(NC(=O)CSc3nnnn3Cc3ccccc3)cc2s1	-0.2	-0.9	0.7	17.2	-12.1	4.6	/
CCOC(=O)c1[nH]c(C)c(C(=O)Nc2ccc(C)cc2C)c1C	-0.2	-62.2	0.4	52.6*	-55.1	-1.4	42.5
CCN(CC)c1ccc(C(=O)NNC(=O)CN2C(=O)NC(C)(c3ccccc3)C2=O)cc1 (stereo not given)	-0.1	7.5	-0.4	-5.5	10.8	-0.6	/
CNc1ccccc1C(C)(C)c1cc(-c2cccc(OC)c2)no1	1.0	-26.6	1.7	50.8*	-6.1	35.8	27.1
